Measurements published in the M2OR odorant receptor database.

Tests used:
Conditions in all cases: stereoisomer not certain
[1] = system: O10A2 H43R H207R K258T
Summary of the method: (§1)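 Each entry records the cell line, G-protein, co-transfected protein and tags used. Methods varied with the source, often transient luciferase assays in mammalian cell lines. A receptor–molecule pair is called responsive (active) if the original authors judged its signal statistically different from baseline and non-responsive (inactive) otherwise.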

[2] = system: O10A3 C8G
Sequence of O10A3 C8G (as listed by the source): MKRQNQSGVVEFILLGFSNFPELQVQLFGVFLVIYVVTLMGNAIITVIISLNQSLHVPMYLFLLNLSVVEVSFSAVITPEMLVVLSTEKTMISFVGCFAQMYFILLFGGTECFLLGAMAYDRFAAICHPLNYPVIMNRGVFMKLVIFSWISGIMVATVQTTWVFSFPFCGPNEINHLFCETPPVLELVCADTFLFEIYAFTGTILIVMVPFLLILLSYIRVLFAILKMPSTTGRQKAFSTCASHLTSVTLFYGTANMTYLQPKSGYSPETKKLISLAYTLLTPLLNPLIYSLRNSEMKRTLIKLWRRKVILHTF
Summary of the method: as §1

[3] = system: O10A6
Sequence of O10A6 (as listed by the source): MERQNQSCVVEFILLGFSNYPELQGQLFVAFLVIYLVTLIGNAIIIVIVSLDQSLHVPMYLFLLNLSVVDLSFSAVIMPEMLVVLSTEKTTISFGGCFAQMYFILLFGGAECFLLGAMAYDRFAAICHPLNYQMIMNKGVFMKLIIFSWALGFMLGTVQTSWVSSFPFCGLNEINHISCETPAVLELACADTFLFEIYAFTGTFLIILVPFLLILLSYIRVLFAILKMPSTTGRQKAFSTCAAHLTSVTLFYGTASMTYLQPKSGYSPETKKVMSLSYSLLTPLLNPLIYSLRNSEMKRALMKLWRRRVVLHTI
Summary of the method: as §1

[4] = system: O10AD G65C
Sequence of O10AD G65C (as listed by the source, stated change not applied): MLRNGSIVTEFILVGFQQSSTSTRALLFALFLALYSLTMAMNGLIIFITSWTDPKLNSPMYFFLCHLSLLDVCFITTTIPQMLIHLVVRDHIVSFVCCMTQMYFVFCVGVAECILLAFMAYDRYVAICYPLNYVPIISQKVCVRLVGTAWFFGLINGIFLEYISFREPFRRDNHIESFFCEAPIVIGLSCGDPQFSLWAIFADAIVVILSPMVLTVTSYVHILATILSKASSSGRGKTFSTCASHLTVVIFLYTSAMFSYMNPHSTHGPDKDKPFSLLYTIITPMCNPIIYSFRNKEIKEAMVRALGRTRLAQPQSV
Summary of the method: as §1

[5] = system: O10D3 V134A R197K
Summary of the method: as §1

[6] = system: O10G4 L24P V195E
Summary of the method: as §1

[7] = system: O10G7 A18V P19Q G20A
Summary of the method: as §1

Measured: odorant receptor agonist call

C=CCOC(=O)Cc1ccccc1
inactive: all assays above
